Assay results from ChEMBL document CHEMBL4513216, “Probing the Open Global Health Chemical Diversity Library for Multistage-Active Starting Points for Next-Generation Antimalarials” (ACS Infect Dis, 2020).

Experiment: Toxicity liver stage against HepG2, at 10uM
Format: cell-based
Parameters: test concentration 10 uM, cell line HepG2-A16-CD81EGFP
Conditions: human, HepG2-A16-CD81EGFP cells; read-out: INHIBITION
Summary of the method: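 Uninfected HepG2-A16-CD81EGFP cells, 3 × 10^3 per well, 1536-well, plated on prespotted compound at 10 μM final, parasite-free screening media added to match infected plates; puromycin 10 μM positive, DMSO 0.5% negative; run in parallel with 48 h PbLuc assay at 37 °C, 5% CO2; viability by CellTiter-Glo luminescence, normalized to controls.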

| SMILES | cytotoxicity at 10 µM [%] |
| --- | --- |
| O=C(COCC(F)(F)F)Nc1nncs1 | 5.79 |
| Cc1cccc(OC2CCN(C(=O)NCCn3ccnc3)CC2)c1C | 0.856 |
| CC(C)c1nc(CSc2nnc(C3CC3)n2CC(N)=O)no1 | -147 |
| Cc1ccc(CNC2(Cc3cc(CO)on3)COC2)o1 | 0.305 |
| CC(C)NC(=O)N[C@H]1C[C@@H](c2nc(-c3ccncc3)no2)N(C)C1 | -2.8 |
| CC(=O)N1N=C(c2ccco2)OC1C(=O)NCC(C)C (stereo not drawn) | -5.31 |
| O=S1(=O)[C@@H](c2ccccc2)[C@H](CO)CN1c1ccccc1 | -5.41 |
| Cc1ccc(NC(=O)CC2NC(N3CCc4ccccc43)=NC2=O)cc1 (stereo not drawn) | 0.417 |
| Cc1cc(C)n(Cc2ccc(-c3noc(C(=O)NC[C@@H](C)O)n3)cc2)n1 | -9.62 |
| O=C(Cn1cccn1)N1CCC(c2nnc(C(F)(F)F)o2)CC1 | -10.8 |
| O=C(c1cscn1)N1CCC2(CC1)CCN(S(=O)(=O)c1ccccc1)C2 | 10.5 |
| Cc1nc(NC(C)C)nc2c1CN(Cc1nccn1C)CC2 | 8.13 |
| CO[C@@H]1CC[C@H]2[C@H]1OCCN2S(=O)(=O)c1cn(C)cn1 | 5.32 |
| COCCN1CCC2(CC1)COc1ccccc1S(=O)(=O)N(C)C2 | -1.28 |
| COCC1CC2(CCN(C(=O)c3oc4ccccc4c3C)CC2)CO1 (stereo not drawn) | -141 |
| CCOc1cc(=O)n2c(c1C(=O)OCc1ccc(F)cc1)CCCC2 | 3.51 |
| c1cncc(OCc2noc3c2CN(Cc2ccoc2)CC3)c1 | -8.33 |
| CCN(CC)C(=O)c1ccn(COc2ccc(F)cc2F)n1 | 7.61 |
| COc1cccc(CNC(=O)c2cc(C)nc(N3CCCC3)n2)c1 | 23.1 |
| CCn1ccc(NS(=O)(=O)c2cccc(CSC)c2)n1 | 10.4 |
| Cc1cc(C(F)(F)F)nn1C(C)C(=O)NN1CCOCC1 (stereo not drawn) | -1.67 |
| Cc1ccc(CNc2cc(C(=O)N3CCOCC3)nc(C)n2)cc1 | -1.61 |
| CC1CCN(C(=O)C2CC(=O)N(c3cnn(C(C)C)c3)C2)CC1 (stereo not drawn) | -0.343 |

| SMILES | cytotoxicity at 10 µM [%] |
| --- | --- |
| Cn1ccc(C(=O)N2CCC(c3cc(CCO)n(C)n3)C2)n1 (stereo not drawn) | -3.69 |
| Cc1ncsc1C(=O)N1CCC(c2ccc3c(NC(C)C)n[nH]c3n2)C1 (stereo not drawn) | 4.42 |
| CC(=O)NCc1cncc(C2CCCN2C2CCOCC2)n1 (stereo not drawn) | 2.15 |
| CC(=O)N1CC(C(=O)N2CCCC(Cn3ccnc3C)C2)C1 (stereo not drawn) | 1.27 |
| Cc1ncsc1CN1CCOC(C)(C(=O)N2CCOCC2)C1 (stereo not drawn) | -1.95 |
| CNC(=O)C1(C)CN(c2nc(C)cc(C)n2)CCO1 (stereo not drawn) | 7.92 |
| Cc1cc(Nc2ncccn2)nc(C2CCCN(CCO)C2)n1 (stereo not drawn) | 1.09 |
| COc1cc2cc3c(nc2cc1OC)OCCN(Cc1cccs1)C3 | 11.4 |
| Cc1cnn(CC2CCN(CC(O)c3ccc(F)cc3)CC2)c1 (stereo not drawn) | -0.237 |
| CCC(c1ccncc1)N(C)S(C)(=O)=O (stereo not drawn) | -5.98 |
| CCCn1c(NC(=O)CNC(=O)OCC)nc2ccccc21 | -4.41 |
| CC(=O)N1CCN(c2ccccc2CNc2cncc(C)c2)CC1 | 2.22 |
| OC1CCN(c2nc(-c3ccccc3)no2)CC1 | -9.57 |
| Cn1cc(CNC2CCCOc3c(Cl)cccc32)cn1 (stereo not drawn) | 10.7 |
| CCC1(CC)CC(=O)N(CC(O)c2cc(F)ccc2F)C1=O (stereo not drawn) | -4.42 |
| O=C(NCCc1nncn1C1CC1)C1SCCc2ccccc21 (stereo not drawn) | 2.48 |
| CCc1noc(CN(C)C2CCN(c3sccc3C#N)C2=O)n1 (stereo not drawn) | 7.73 |
| COc1ccc(Cl)cc1CS(=O)(=O)Cc1nc(C2CC2)no1 | 3.43 |
| Cc1noc(C(C)Nc2ccc3oc(=O)[nH]c3c2)n1 (stereo not drawn) | -2.27 |
| CC(C)S(=O)(=O)C(C)C(=O)NCc1ccccc1COc1ccccc1 (stereo not drawn) | 12.1 |
| NC(=O)C1CCN(c2ncccc2C(=O)N2CCc3ccccc32)C1 (stereo not drawn) | -5.78 |
| O=C(Nc1ccc2c(ccn2CCN2CCOCC2)c1)c1ccccn1 | 0.425 |
| Cc1cc(F)ccc1S(=O)(=O)N(C)CC(N)=O | 1.38 |

| SMILES | cytotoxicity at 10 µM [%] |
| --- | --- |
| CCS(=O)(=O)CC(=O)NC(c1ccccc1)C1CCCC1 (stereo not drawn) | -137 |
| N#Cc1ncn(CCC(=O)Nc2ccccc2F)n1 | -150 |
| O=C(NCc1ccncc1)c1ccc(Cl)cc1F | 0.55 |
| O=C(Nc1cccc(CN2CCOC2=O)c1)N1CCCCCC1 | 18.6 |
| Cc1nccn1-c1cc(CNC(=O)CCNC(=O)OC(C)(C)C)ccn1 | -1.7 |
| CC(OCC(F)(F)F)C(=O)NCCN(C)C (stereo not drawn) | -3.17 |
| CN(CC(=O)NC(C)(C)C)Cc1nc(-c2ccccc2)c[nH]1 | -2.23 |
| O=C(C[S+]([O-])Cc1ccc(F)cc1Cl)N1CCc2sccc2C1 (stereo not drawn) | -2.22 |
| CN(CCc1nccs1)C(=O)CC1(O)CCCCC1 | -6.16 |
| Cc1nccc(CNC(=O)N2CCN(Cc3ccccc3)C[C@H]2C)n1 | -128 |
| Cc1ccc(-n2nnnc2C2(NCc3ccco3)CCCC2)cc1 | 7.55 |
| Cc1cnn(C2CN(Cc3nnc(C4CC4)o3)C2)c1 | -6.49 |
| CC(Nc1ccc(CCN2CCCCC2)cc1)C(=O)N(C)CCC#N (stereo not drawn) | 7.61 |
| CCCN1CCCN(C(=O)C(CC)N2CCCC2=O)CC1 (stereo not drawn) | -6.17 |
| Cn1ccnc(Sc2ccccc2)c1=O | 0.483 |
| C[S+]([O-])c1nncn1CC(=O)c1cccc(Cl)c1 (stereo not drawn) | -1.02 |
| Cc1cccc(NC(=O)[C@@H]2CCCN2CC(=O)N2CCCCCC2)n1 | 20.3 |
| CC(C)c1nc(CN(C)CC2CCN(CCO)CC2)no1 | -4.32 |
| CC(=O)N1CCN(CCNS(=O)(=O)c2ccc(C)c(F)c2)CC1 | -1.84 |
| COc1ccc(S(=O)(=O)N2C[C@@H]3CN(C)CCO[C@@H]3C2)cc1 | 1.82 |
| COc1nccc(N2CC[C@@H](N3CCN(C)CC3)[C@H](O)C2)c1C#N | -147 |
| CC1(c2ccccc2)CCCN(C(=O)c2ccn3nnnc3c2)C1 (stereo not drawn) | 22.6 |
| COc1cccc([C@@H]2CCN(Cc3cccc(C)n3)C[C@H]2O)c1 | 2.22 |

| SMILES | cytotoxicity at 10 µM [%] |
| --- | --- |
| CNC(=O)C(C)(C)N(C)C(=O)c1cc(COc2ccccc2OC)[nH]n1 | -5.12 |
| Cc1nc(C2CCNCC2)cc(N(C)CCc2cn[nH]c2)n1 | -1.54 |
| CC(NC1CCSCC1)c1ccccc1-n1cccn1 (stereo not drawn) | -2.24 |
| COCCn1cncc1Cn1cccc(C(F)(F)F)c1=O | -19.2 |
| CCN(C)S(=O)(=O)N1CCCC(CO)(CC=C(C)C)C1 (stereo not drawn) | -3.41 |
| COc1c(C)cnc(CN(C)C(=O)c2ccc(C3CCCO3)s2)c1C (stereo not drawn) | 9.5 |
| CCCn1c(C)c(CC(=O)NCCOC)c2c1CC(C)(C)CC2=O | -1.01 |
| CSCCC(O)C(=O)N1CCCN(Cc2cccnc2)CC1 (stereo not drawn) | 8.2 |
| CC1(C)OC(=O)N(CCCC(=O)c2ccc(F)cc2)C1=O | -4.87 |
| Cn1ccc2c(-c3cc(N4CCOCC4)ncn3)ccnc21 | 2.64 |
| CN(CCc1ncnn1C1Cc2ccccc2C1)C1CCS(=O)(=O)C1 (stereo not drawn) | -3.54 |
| CCN(Cc1nccn1C)C(=O)c1ccc(NCc2cnn(C)c2)nc1 | 0.82 |
| Nc1ccc(C(=O)N2CCCC(C(=O)CCc3ccccc3)C2)cn1 (stereo not drawn) | -7.98 |
| CN(C)S(=O)(=O)N1CC[C@]2(O)CCN(Cc3cccc(C#N)c3)C[C@@H]2C1 | -4.63 |
| O=C(CCCN1CCOCC1)N1CCCC(CO)(CC2CC2)C1 (stereo not drawn) | -1.5 |
| CN(CC(=O)N1CC(C)(C)[C@](O)(C2CC2)C1)Cc1cccnc1 | -52 |
| COc1ccc(Oc2cncc(C3CCCN3C(C)=O)n2)cc1 (stereo not drawn) | 2.86 |
| Cc1cc(C)n(CC2CN(CC(=O)N3CCNC3=O)CCO2)n1 (stereo not drawn) | -2.38 |
| CCCc1noc(CN2CCN(c3nccs3)CC2)n1 | -3.43 |
| CC(Cn1cccn1)NC(=O)Nc1ccccn1 (stereo not drawn) | 1.32 |
| Cn1cnc2c1CCN(Cc1csc(Cc3ccccc3)n1)C2 | -5.4 |
| Cc1ncncc1C(=O)N1CCOC(c2nc(C(C)C)n[nH]2)C1 (stereo not drawn) | -4.98 |
| Cc1ccc(NC2CCN(C(=O)CCCc3cccs3)CC2)nn1 | -8.49 |

| SMILES | cytotoxicity at 10 µM [%] |
| --- | --- |
| Cc1ccccc1OCC(=O)N1CCCC(CNS(C)(=O)=O)C1 (stereo not drawn) | 2.07 |
| Cc1cc(C)n(CC2CCCN2C(=O)c2cnccn2)n1 (stereo not drawn) | 6.41 |
| CCc1nccn1C1CCCN(C(=O)c2csc(C3CC3)n2)C1 (stereo not drawn) | -9.39 |
| CN(C)c1ncccc1CNS(=O)(=O)c1ccccc1Cl | -15.3 |
| Cc1cnn(CC2CCCCN2C(=O)c2ccc(N(C)C)nc2)c1 (stereo not drawn) | -13.2 |
| Cc1nn(C)c(C)c1C1CCCN1C(=O)c1ccnc(N(C)C)c1 (stereo not drawn) | -5.42 |
| CCc1nc(CN2CCCN(C(=O)c3cncnc3C)CC2)cs1 | -7.95 |
| CCn1cnnc1CNC(=O)N1CCOCC1 | 3.66 |
| Cc1nc(C2CCCN(C(=O)c3cccc4c3OCO4)C2)no1 (stereo not drawn) | 3.39 |
| CCCc1ncc(C(=O)N2CCOC(c3nc(C)n[nH]3)C2)s1 (stereo not drawn) | -0.12 |
| Cc1ccccc1CN1CCN(CC(=O)Nc2cccnc2)CC1 | -2.82 |
| CN(C)Cc1nn(C)c2c1CN(C(=O)c1ccc[nH]1)C2 | 9.22 |
| O=S(=O)(C1CC1)N1CC[C@H](OCC2CC2)[C@@H]1Cc1cccnc1 | 8.13 |
| O=C1NCC[C@]12CN(Cc1cccnc1)C[C@H]2c1ccccc1 | -137 |
| O=C(Nc1ccc(F)cc1)C(c1ccccc1)N1CCOCC1 (stereo not drawn) | -3.84 |
| c1coc(CN2CCCn3c(CN4CCOCC4)nnc3C2)c1 | 4.86 |
| CC(C)Nc1nc2c(cc1C(=O)N(C)C)CCNCC2 | -4.99 |
| COc1cc(N2CCC3(CCN(C(=O)c4cccnc4)CC3)C2)ncn1 | -130 |
| Cn1nc(Cn2cccn2)c2c1CN(C1CCOC1)C2 (stereo not drawn) | 6.92 |
| Cc1ccsc1CN1C[C@@H]2COC[C@]2(COCC(=O)N(C)C)C1 | -4.55 |
| CN(C)C(=O)N1C[C@H]2CC[C@@H](C1)N(Cc1nnc(-c3ccccc3)o1)C2 | 4.6 |
